What was measured:
Assay type in all cases: functional
NCI-H322M [1] = experiment: Growth inhibition of human NCI-H322M cells
HT-29 [2] = experiment: Growth inhibition of human HT-29 cells
MOLT-4 = experiment: Growth inhibition of human MOLT4 cells
SNB-75 [3] = experiment: Growth inhibition of human SNB75 cells
A549 = experiment: Growth inhibition of human A549 cells
MDA-MB-231 = experiment: Growth inhibition of human MDA-MB-231 cells assessed tumor cell growth at 10^-5 M; design: scale not given: the % may be the effect or the level left
Summary of the method: (§1)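 NCI 60-human-tumor-cell-line panel screen. Each compound was tested at a single concentration of 10^-5 M, and percent growth of tumor cells was recorded for each cell line. Growth inhibition was expressed from these percent-growth values.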

NCI-H23 [4] = experiment: Growth inhibition of human NCI-H23 cells
OVCAR-5 = experiment: Growth inhibition of human OVCAR5 cells assessed tumor cell growth at 10^-5 M; design: scale not given: the % may be the effect or the level left; summary of the method: as §1
SK-MEL-5 = experiment: Growth inhibition of human SK-MEL-5 cells
BT-549 [5] = experiment: Growth inhibition of human BT549 cells
CCRF-CEM = experiment: Growth inhibition of human CCRF-CEM cells
SF-268 [6] = experiment: Growth inhibition of human SF268 cells
UACC-257 = experiment: Growth inhibition of human UACC257 cells
SK-MEL-2 [7] = experiment: Growth inhibition of human SK-MEL-2 cells
OVCAR-3 = experiment: Growth inhibition of human OVCAR3 cells
SNB-19 = experiment: Growth inhibition of human SNB19 cells assessed tumor cell growth at 10^-5 M; design: scale not given: the % may be the effect or the level left
Summary of the method: (§2)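 Single-dose screen at 10^-5 M across the 60 human tumor cell line panel, run to NCI standards. The value is the percent growth of each cell line in the presence of compound. Compounds active at this dose moved on to five-concentration testing (10^-4 to 10^-8 M).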

HCT-15 = experiment: Growth inhibition of human HCT15 cells
NCI-H226 [8] = experiment: Growth inhibition of human NCI-H226 cells assessed tumor cell growth at 10^-5 M; design: scale not given: the % may be the effect or the level left; summary of the method: as §1
UACC-62 [9] = experiment: Growth inhibition of human UACC62 cells
ACHN = experiment: Growth inhibition of human ACHN cells
OVCAR-4 = experiment: Growth inhibition of human OVCAR4 cells
HCC 2998 = experiment: Growth inhibition of human HCC2998 cells assessed tumor cell growth at 10^-5 M; design: scale not given: the % may be the effect or the level left; summary of the method: as §1
IGROV-1 [10] = experiment: Growth inhibition of human IGROV1 cells assessed tumor cell growth at 10^-5 M; design: scale not given: the % may be the effect or the level left; summary of the method: as §1
NCI-H226 [11] = experiment: Growth inhibition of human NCI-H226 cells
HT-29 [12] = experiment: Growth inhibition of human HT-29 cells assessed tumor cell growth at 10^-5 M; design: scale not given: the % may be the effect or the level left; summary of the method: as §1
SNB-75 [13] = experiment: Growth inhibition of human SNB75 cells assessed tumor cell growth at 10^-5 M; design: scale not given: the % may be the effect or the level left; summary of the method: as §2
SW-620 = experiment: Growth inhibition of human SW620 cells assessed tumor cell growth at 10^-5 M; design: scale not given: the % may be the effect or the level left; summary of the method: as §2
SK-OV-3 = experiment: Growth inhibition of human SKOV3 cells
RXF 393 = experiment: Growth inhibition of human RXF393 cells
[14] = Growth inhibition of human […] cells assessed tumor cell growth at 10^-5 M; design: scale not given: the % may be the effect or the level left; summary of the method: as §1
T47D = experiment: Growth inhibition of human T47D cells
M14 = experiment: Growth inhibition of human M14 cells assessed tumor cell growth at 10^-5 M; design: scale not given: the % may be the effect or the level left; summary of the method: as §1
COLO 205 = experiment: Growth inhibition of human COLO205 cells assessed tumor cell growth at 10^-5 M; design: scale not given: the % may be the effect or the level left; summary of the method: as §1
SF-268 [15] = experiment: Growth inhibition of human SF268 cells assessed tumor cell growth at 10^-5 M; design: scale not given: the % may be the effect or the level left; summary of the method: as §1
UACC-62 [16] = experiment: Growth inhibition of human UACC62 cells assessed tumor cell growth at 10^-5 M; design: scale not given: the % may be the effect or the level left; summary of the method: as §2
786-0 [17] = experiment: Growth inhibition of human 786-0 cells
NCI-H23 [18] = experiment: Growth inhibition of human NCI-H23 cells assessed tumor cell growth at 10^-5 M; design: scale not given: the % may be the effect or the level left; summary of the method: as §1
SF-539 = experiment: Growth inhibition of human SF539 cells
MDA-MB-435 = experiment: Growth inhibition of human MDA-MB-435 cells assessed tumor cell growth at 10^-5 M; design: scale not given: the % may be the effect or the level left; summary of the method: as §1
[19] = Growth inhibition of human Hs 578T cells assessed tumor cell growth at 10^-5 M; design: scale not given: the % may be the effect or the level left; summary of the method: as §1
NCI-H322M [20] = experiment: Growth inhibition of human NCI-H322M cells assessed tumor cell growth at 10^-5 M; design: scale not given: the % may be the effect or the level left; summary of the method: as §1
HL-60(TB) = experiment: Growth inhibition of human HL-60(TB) cells assessed tumor cell growth at 10^-5 M; design: scale not given: the % may be the effect or the level left
Summary of the method: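 HL-60(TB), part of the 60-line panel, tested at a single concentration of 10^-5 M. The read-out is percent tumor cell growth relative to untreated growth.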

SK-MEL-2 [21] = experiment: Growth inhibition of human SK-MEL-2 cells assessed tumor cell growth at 10^-5 M; design: scale not given: the % may be the effect or the level left; summary of the method: as §1
BT-549 [22] = experiment: Growth inhibition of human BT549 cells assessed tumor cell growth at 10^-5 M; design: scale not given: the % may be the effect or the level left; summary of the method: as §1
SR = experiment: Growth inhibition of human SR cells
786-0 [23] = experiment: Growth inhibition of human 786-0 cells assessed tumor cell growth at 10^-5 M; design: scale not given: the % may be the effect or the level left; summary of the method: as §1
IGROV-1 [24] = experiment: Growth inhibition of human IGROV1 cells
Summary of the method: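 Follow-up panel testing at five concentrations (10^-4, 10^-5, 10^-6, 10^-7 and 10^-8 M) across the 60 human tumor cell lines. GI50 was obtained for each line from the concentration-response data, with the panel average GI50 also reported.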

[25] = Growth inhibition of human Hs 578T cells
[26] = read-out: LC50 (the source's name)

O=C1/C(=C\c2coc3ccccc3c2=O)c2ccccc2N1c1c(Cl)cccc1Cl showed a GI50 (NCI-H322M [1]) of 5.8 µM, a CC50 (NCI-H322M [1]; [26]) of over 100 µM and a GI50 (HT-29 [2]) of 3 µM. The CC50 (HT-29 [2]; [26]) was over 100 µM, the GI50 (MOLT-4) was 2.9 µM and the GI50 (SNB-75 [3]) was 1.9 µM. It also gave a CC50 (SNB-75 [3]; [26]) of over 100 µM, a GI50 (A549) of 4.2 µM and a CC50 (A549; [26]) of over 100 µM. It also gave an Activity (MDA-MB-231) of 60.45%, a GI50 (NCI-H23 [4]) of 4.4 µM and an Activity (OVCAR-5) of 101.76%. The GI50 (SK-MEL-5) was 2.4 µM, the CC50 (SK-MEL-5; [26]) was over 100 µM and the GI50 (BT-549 [5]) was 2.8 µM. The CC50 (BT-549 [5]; [26]) was over 100 µM, the GI50 (CCRF-CEM) was 2 µM and the CC50 (CCRF-CEM; [26]) was over 100 µM. For the same compound, the GI50 (SF-268 [6]) was 3.3 µM, the CC50 (SF-268 [6]; [26]) was over 100 µM and the GI50 (UACC-257) was 4.5 µM. The CC50 (UACC-257; [26]) was over 100 µM, the GI50 (SK-MEL-2 [7]) was 2.7 µM and the CC50 (SK-MEL-2 [7]; [26]) was 61.6 µM. For the same compound, the GI50 (OVCAR-3) was 2.6 µM, the CC50 (OVCAR-3; [26]) was over 100 µM and the Activity (SNB-19) was 62.58%. It also gave a GI50 (HCT-15) of 0.6 µM, a CC50 (HCT-15; [26]) of over 100 µM and an Activity (NCI-H226 [8]) of 90.68%. For the same compound, the GI50 (UACC-62 [9]) was 2.1 µM, the CC50 (UACC-62 [9]; [26]) was over 100 µM and the GI50 (ACHN) was 4.1 µM. The CC50 (ACHN; [26]) was over 100 µM, the GI50 (OVCAR-4) was 3.6 µM and the CC50 (OVCAR-4; [26]) was over 100 µM. The Activity (HCC 2998) was 53%, the Activity (IGROV-1 [10]) was 48.69% and the GI50 (NCI-H226 [11]) was 20.8 µM. For the same compound, the CC50 (NCI-H226 [11]; [26]) was over 100 µM, the Activity (HT-29 [12]) was 47.62% and the Activity (SNB-75 [13]) was 62.74%. It also gave an Activity (SW-620) of 35%, a GI50 (SK-OV-3) of 35.4 µM and a CC50 (SK-OV-3; [26]) of over 100 µM. It also gave a GI50 (RXF 393) of 1.8 µM, a CC50 (RXF 393; [26]) of 69.1 µM and an Activity [14] of 10.21%. The GI50 (T47D) was 3 µM, the CC50 (T47D; [26]) was over 100 µM and the Activity (M14) was 43.38%. It also gave an Activity (COLO 205) of 55.33%, an Activity (SF-268 [15]) of 31.99% and an Activity (UACC-62 [16]) of 36.62%. It also gave a GI50 (786-0 [17]) of 3 µM, a CC50 (786-0 [17]; [26]) of over 100 µM and an Activity (NCI-H23 [18]) of 55.41%. It also gave a GI50 (SF-539) of 3 µM, a CC50 (SF-539; [26]) of over 100 µM and an Activity (MDA-MB-435) of 14.46%. For the same compound, the Activity [19] was 27.37%, the Activity (NCI-H322M [20]) was 73.67% and the Activity (HL-60(TB)) was 33.76%. For the same compound, the Activity (SK-MEL-2 [21]) was 85.69%, the Activity (BT-549 [22]) was 41.11% and the GI50 (SR) was 1.4 µM. For the same compound, the CC50 (SR; [26]) was over 100 µM, the Activity (786-0 [23]) was 27.05% and the GI50 (IGROV-1 [24]) was 1.6 µM. For the same compound, the CC50 (IGROV-1 [24]; [26]) was 97.9 µM, the GI50 [25] was 9.1 µM and the CC50 [25, 26] was over 100 µM.

Reference: ChEMBL document CHEMBL1811814, “Synthesis and evaluation of indole, pyrazole, chromone and pyrimidine based conjugates for tumor growth inhibitory activities--development of highly efficacious cytotoxic agents” (Eur J Med Chem, 2010)
